ChEMBL document CHEMBL1132220 (J Med Chem, 1999)
Bridge positions count the residues as written; N and C are the ends. Square brackets hold non-standard residues; d marks the D form. Peptide text beside a SMILES is read from it. Phe(4-Cl) = N[C@@H](Cc1ccc(Cl)cc1)C(=O)O; 2Nal = N[C@@H](Cc1ccc2ccccc2c1)C(=O)O; Bta = N[C@@H](Cc1csc2ccccc12)C(=O)O; 3Pal = N[C@@H](Cc1cccnc1)C(=O)O; Tle = CC(C)(C)[C@H](N)C(=O)O; Nle = CCCC[C@H](N)C(=O)O

How the values were obtained:
[1] = biological target: Somatostatin receptor type 1 (Homo sapiens, UniProt P30872); assay: The compound was tested for binding affinity against human Somatostatin receptor type 1
Outline: (§1)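 Membranes from CHO-K1 cells transfected with the cloned human receptor. Terminated by filtration on PEI-soaked GF/C filters. Nonspecific binding defined with 1.0 μM SRIF. Mean ± SEM; single values are from one experiment.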

[2] = biological target: Somatostatin receptor type 5 (Homo sapiens, UniProt P35346); assay: The compound was tested for binding affinity against human Somatostatin receptor type 5; outline: as §1
[3] = biological target: Somatostatin receptor type 2 (Homo sapiens, UniProt P30874); assay: The compound was tested for binding affinity against human Somatostatin receptor type 2
Outline: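 Membranes from CHO-K1 cells transfected with the cloned human sst2. Incubated 30 min at 37 °C with 0.05 nM [125I]MK-678 in HEPES pH 7.4 with BSA, MgCl2, Trasylol, bacitracin and PMSF. Filtration on PEI-soaked GF/C filters. Nonspecific binding defined with 1.0 μM SRIF. Mean ± SEM; single values are from one experiment.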

[4] = biological target: Somatostatin receptor type 3 (Homo sapiens, UniProt P32745); assay: The compound was tested for binding affinity against human Somatostatin receptor type 3
Outline: (§2)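 CHO-K1 cells stably transfected (calcium phosphate) with cloned human sst3 or sst4. Membranes made in ice-cold 50 mM Tris-HCl, resuspended in 10 mM Tris-HCl, then incubated 30 min at 37 °C with 0.05 nM [125I]Tyr11-SRIF in HEPES pH 7.4 with BSA, MgCl2 and protease inhibitors. Filtered on GF/C; nonspecific binding with 1.0 µM SRIF. Mean ± SEM, or one experiment.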

[5] = biological target: Somatostatin receptor type 4 (Homo sapiens, UniProt P31391); assay: The compound was tested for binding affinity against human Somatostatin receptor type 4; outline: as §2
Sequence of Somatostatin receptor type 4 (P31391 whole entry): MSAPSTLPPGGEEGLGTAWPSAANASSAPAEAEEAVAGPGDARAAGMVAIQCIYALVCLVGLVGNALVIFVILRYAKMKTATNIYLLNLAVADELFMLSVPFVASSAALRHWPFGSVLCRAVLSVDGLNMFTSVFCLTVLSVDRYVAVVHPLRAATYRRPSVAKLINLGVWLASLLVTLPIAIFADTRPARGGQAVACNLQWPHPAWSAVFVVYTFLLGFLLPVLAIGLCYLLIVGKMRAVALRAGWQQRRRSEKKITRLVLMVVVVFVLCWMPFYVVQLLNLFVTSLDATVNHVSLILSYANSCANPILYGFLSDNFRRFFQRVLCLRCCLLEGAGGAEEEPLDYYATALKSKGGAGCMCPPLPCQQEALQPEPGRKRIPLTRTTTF

Sequence of Somatostatin receptor type 5 (P35346 whole entry): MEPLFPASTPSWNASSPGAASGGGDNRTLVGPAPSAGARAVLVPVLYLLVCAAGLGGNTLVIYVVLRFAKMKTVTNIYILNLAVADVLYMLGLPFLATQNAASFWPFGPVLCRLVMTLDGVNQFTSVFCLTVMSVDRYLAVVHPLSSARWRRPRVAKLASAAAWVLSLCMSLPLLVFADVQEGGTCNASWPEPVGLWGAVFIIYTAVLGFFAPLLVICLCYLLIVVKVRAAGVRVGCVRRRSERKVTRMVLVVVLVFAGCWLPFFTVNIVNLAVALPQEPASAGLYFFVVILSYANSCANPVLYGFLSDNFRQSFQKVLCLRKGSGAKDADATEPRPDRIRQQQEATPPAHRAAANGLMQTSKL
Sequence of Somatostatin receptor type 2 (P30874 whole entry): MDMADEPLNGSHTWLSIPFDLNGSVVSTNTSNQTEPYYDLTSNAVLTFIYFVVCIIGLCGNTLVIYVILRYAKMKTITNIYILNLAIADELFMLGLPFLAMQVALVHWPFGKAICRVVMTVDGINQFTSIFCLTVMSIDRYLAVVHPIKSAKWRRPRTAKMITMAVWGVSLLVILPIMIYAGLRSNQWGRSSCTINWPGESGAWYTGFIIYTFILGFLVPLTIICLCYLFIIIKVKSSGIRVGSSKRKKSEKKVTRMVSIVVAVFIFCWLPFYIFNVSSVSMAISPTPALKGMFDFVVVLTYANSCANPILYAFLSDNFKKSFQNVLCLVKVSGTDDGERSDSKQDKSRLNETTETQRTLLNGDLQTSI
Sequence of Somatostatin receptor type 3 (P32745 whole entry): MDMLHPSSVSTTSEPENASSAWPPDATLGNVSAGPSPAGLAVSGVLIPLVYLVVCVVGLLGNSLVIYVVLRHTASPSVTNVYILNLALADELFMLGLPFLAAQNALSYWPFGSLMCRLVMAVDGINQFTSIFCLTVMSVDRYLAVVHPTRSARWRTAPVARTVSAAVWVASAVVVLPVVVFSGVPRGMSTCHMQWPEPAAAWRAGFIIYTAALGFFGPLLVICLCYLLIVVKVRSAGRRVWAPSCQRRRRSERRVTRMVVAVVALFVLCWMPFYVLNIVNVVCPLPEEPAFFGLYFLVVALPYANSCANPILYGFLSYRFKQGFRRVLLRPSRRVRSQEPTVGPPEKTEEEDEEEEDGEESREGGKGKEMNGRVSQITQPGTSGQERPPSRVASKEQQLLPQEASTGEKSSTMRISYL
Sequence of Somatostatin receptor type 1 (P30872 whole entry): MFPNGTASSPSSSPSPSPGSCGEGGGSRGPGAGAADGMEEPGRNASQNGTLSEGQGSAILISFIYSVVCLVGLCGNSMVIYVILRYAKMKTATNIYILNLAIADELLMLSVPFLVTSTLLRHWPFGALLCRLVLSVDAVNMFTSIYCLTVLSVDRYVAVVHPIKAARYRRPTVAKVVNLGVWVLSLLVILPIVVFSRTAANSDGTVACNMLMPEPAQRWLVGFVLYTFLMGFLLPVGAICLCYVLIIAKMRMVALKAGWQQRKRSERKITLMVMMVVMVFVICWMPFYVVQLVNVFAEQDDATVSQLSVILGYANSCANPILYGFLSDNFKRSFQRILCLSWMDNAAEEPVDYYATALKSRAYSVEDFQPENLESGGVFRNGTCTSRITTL

SMILES	Ki [1]	Ki [2]	Ki [3]	Ki [4]	Ki [5]
CC(C)[C@@H]1NC(=O)[C@H](CCCCN)NC(=O)[C@@H](Cc2c[nH]c3ccccc23)NC(=O)[C@H](Cc2ccccn2)NC(=O)[C@H](NC(=O)[C@@H](N)Cc2c(F)c(F)c(F)c(F)c2F)CSSC[C@@H](C(=O)N[C@@H](Cc2c(F)c(F)c(F)c(F)c2F)C(N)=O)NC1=O	568 nM	918 nM	> 1000 nM	170 nM	
C[C@@H]1NC(=O)[C@H](CCCCN)NC(=O)[C@@H](Cc2c[nH]c3ccccc23)NC(=O)[C@H](Cc2cccnc2)NC(=O)[C@H](NC(=O)[C@@H](N)Cc2ccc3ccccc3c2)CSSC[C@@H](C(=O)N[C@@H](Cc2ccc3ccccc3c2)C(N)=O)NC1=O	1200 nM	1860 nM	203 nM	379 nM	> 1000 nM
CC(C)[C@@H]1NC(=O)[C@H](CCCCN)NC(=O)[C@@H](Cc2c[nH]c3ccccc23)NC(=O)[C@H](Cc2cccnc2)NC(=O)[C@H](NC(=O)[C@@H](N)Cc2ccc3ccccc3c2)CSSC[C@@H](C(=O)N[C@H](C(N)=O)C(c2ccccc2)c2ccccc2)NC1=O	> 1000 nM	725 nM	37 nM	1600 nM	> 1000 nM
CC(C)[C@H]1NC(=O)[C@H](CCCCN)NC(=O)[C@@H](Cc2c[nH]c3ccccc23)NC(=O)[C@H](Cc2c[nH]cn2)NC(=O)C(NC(=O)[C@@H](N)Cc2c(F)c(F)c(F)c(F)c2F)CSSCC(C(=O)N[C@@H](Cc2c(F)c(F)c(F)c(F)c2F)C(N)=O)NC1=O (stereo in doubt)	69 nM	926 nM	637 nM	124 nM	> 1000 nM
CC(C)[C@@H]1NC(=O)[C@H](CCCCN)NC(=O)[C@@H](Cc2c[nH]c3ccccc23)NC(=O)[C@H](Cc2cccnc2)NC(=O)[C@H](NC(=O)[C@@H](N)Cc2ccc(F)cc2)CSSC[C@@H](C(=O)N[C@@H](Cc2ccc3ccccc3c2)C(N)=O)NC1=O	484 nM	287 nM	35 nM	271 nM	> 1000 nM
CC(C)[C@@H]1NC(=O)[C@H](CCCCN)NC(=O)[C@@H](Cc2c[nH]c3ccccc23)NC(=O)[C@H](Cc2cccnc2)NC(=O)[C@H](NC(=O)[C@@H](N)Cc2ccc3ccccc3c2)CSSC[C@@H](C(=O)N[C@@H](Cc2ccc(F)cc2)C(N)=O)NC1=O	1060 nM	376 nM	69 nM	166 nM	> 1000 nM
CC(C)[C@@H]1NC(=O)[C@H](CCCCN)NC(=O)[C@@H](Cc2c[nH]c3ccccc23)NC(=O)[C@H](Cc2cccnc2)NC(=O)[C@H](NC(=O)[C@@H](N)Cc2ccc(I)cc2)CSSC[C@@H](C(=O)N[C@@H](Cc2ccc(I)cc2)C(N)=O)NC1=O	575 nM	48 nM	32 nM	18 nM	436 nM
CC(C)[C@@H]1NC(=O)[C@H](CCCCN)NC(=O)[C@@H](Cc2c[nH]c3ccccc23)NC(=O)[C@H](Cc2cccnc2)NC(=O)[C@H](NC(=O)[C@@H](N)Cc2cccc(F)c2)CSSC[C@@H](C(=O)N[C@@H](Cc2cccc(F)c2)C(N)=O)NC1=O	82 nM	748 nM	117 nM	495 nM	> 1000 nM
CC(C)[C@@H]1NC(=O)[C@H](CCCCN)NC(=O)[C@@H](Cc2c[nH]c3ccccc23)NC(=O)[C@H](Cc2cccnc2)NC(=O)[C@H](NC(=O)[C@@H](N)Cc2ccc(Br)cc2)CSSC[C@@H](C(=O)N[C@@H](Cc2ccc(Br)cc2)C(N)=O)NC1=O	374 nM	66 nM	16 nM	57 nM	3310 nM
CC(C)[C@@H]1NC(=O)[C@H](CCCCN)NC(=O)[C@@H](Cc2c[nH]c3ccccc23)NC(=O)[C@H](Cc2csc3ccccc23)NC(=O)[C@H](NC(=O)[C@@H](N)Cc2ccc3ccccc3c2)CSSC[C@@H](C(=O)N[C@@H](Cc2ccc3ccccc3c2)C(N)=O)NC1=O (H-[2Nal][dC][Bta][dW]KVC[2Nal]-NH2; disulfide 2-7)	> 1000 nM	1400 nM	418 nM	709 nM	> 1000 nM
CC(C)[C@@H]1NC(=O)[C@H](CCCCN)NC(=O)[C@@H](Cc2c[nH]c3ccccc23)NC(=O)[C@H](Cc2cccnc2)NC(=O)[C@H](NC(=O)[C@@H](N)Cc2ccc(C#N)cc2)CSSC[C@@H](C(=O)N[C@@H](Cc2ccc(C#N)cc2)C(N)=O)NC1=O	> 1000 nM	304 nM	99 nM	103 nM	> 1000 nM
CC(C)(C)[C@@H]1NC(=O)[C@H](CCCCN)NC(=O)[C@@H](Cc2c[nH]c3ccccc23)NC(=O)[C@H](Cc2cccnc2)NC(=O)[C@H](NC(=O)[C@@H](N)Cc2ccc(Cl)cc2)CSSC[C@@H](C(=O)N[C@@H](Cc2ccc3ccccc3c2)C(N)=O)NC1=O (H-[Phe(4-Cl)][dC][3Pal][dW]K[Tle]C[2Nal]-NH2; disulfide 2-7)	> 1000 nM	520 nM	12 nM	100 nM	895 nM
CCCC[C@@H]1NC(=O)[C@H](CCCCN)NC(=O)[C@@H](Cc2c[nH]c3ccccc23)NC(=O)[C@H](Cc2cccnc2)NC(=O)[C@H](NC(=O)[C@@H](N)Cc2ccc3ccccc3c2)CSSC[C@@H](C(=O)N[C@@H](Cc2ccc3ccccc3c2)C(N)=O)NC1=O (H-[2Nal][dC][3Pal][dW]K[Nle]C[2Nal]-NH2; disulfide 2-7)	845 nM	814 nM	76 nM	126 nM	672 nM
C[C@@H](O)[C@@H]1NC(=O)[C@H](CCCCN)NC(=O)[C@@H](Cc2c[nH]c3ccccc23)NC(=O)[C@@H](Cc2cccnc2)NC(=O)C(NC(=O)[C@@H](N)Cc2ccc(Cl)cc2)CSSCC(C(=O)N[C@@H](Cc2ccc3ccccc3c2)C(N)=O)NC1=O (stereo in doubt)					> 1000 nM
CC(C)[C@H]1NC(=O)[C@H](CCCCN)NC(=O)[C@@H](Cc2c[nH]c3ccccc23)NC(=O)[C@H](Cc2c[nH]cn2)NC(=O)C(NC(=O)[C@@H](N)Cc2cccc(F)c2)CSSCC(C(=O)N[C@@H](Cc2cccc(F)c2)C(N)=O)NC1=O (stereo in doubt)	60 nM	734 nM	103 nM	397 nM	> 1000 nM
CC(C)[C@@H]1NC(=O)[C@H](CCCCN)NC(=O)[C@@H](Cc2c[nH]c3ccccc23)NC(=O)[C@H](Cc2ccc(O)c(I)c2)NC(=O)C(NC(=O)[C@@H](N)Cc2ccc3ccccc3c2)CSSCC(C(=O)N[C@@H](Cc2ccc3ccccc3c2)C(N)=O)NC1=O (stereo in doubt)	> 1000 nM	468 nM	194 nM	482 nM	> 1000 nM
CC(C)[C@@H]1NC(=O)[C@H](CCCCN)NC(=O)[C@@H](Cc2c[nH]c3ccccc23)NC(=O)[C@H](Cc2cccnc2)NC(=O)[C@H](NC(=O)[C@@H](N)Cc2ccc(F)cc2)CSSC[C@@H](C(=O)N[C@@H](Cc2ccc(F)cc2)C(N)=O)NC1=O	435 nM	369 nM	20 nM	120 nM	> 1000 nM
CC(C)[C@@H]1NC(=O)[C@H](CCCCN)NC(=O)[C@@H](Cc2c[nH]c3ccccc23)NC(=O)[C@H](Cc2cccnc2)NC(=O)[C@H](NC(=O)[C@@H](N)Cc2c(F)c(F)c(F)c(F)c2F)CSSC[C@@H](C(=O)N[C@@H](Cc2c(F)c(F)c(F)c(F)c2F)C(N)=O)NC1=O	525 nM	960 nM	633 nM	111 nM	176 nM
CC(C)(C)[C@@H]1NC(=O)[C@H](CCCCN)NC(=O)[C@@H](Cc2c[nH]c3ccccc23)NC(=O)[C@H](Cc2cccnc2)NC(=O)[C@H](NC(=O)[C@@H](N)Cc2ccc(Cl)cc2)CSSC[C@@H](C(=O)N[C@@H](Cc2ccc(Cl)cc2)C(N)=O)NC1=O	> 1000 nM		19 nM	58 nM	1640 nM
C[C@@H](O)[C@@H]1NC(=O)[C@H](CCCCN)NC(=O)[C@@H](Cc2c[nH]c3ccccc23)NC(=O)[C@H](Cc2ccccn2)NC(=O)C(NC(=O)[C@@H](N)Cc2ccc(Cl)cc2)CSSCC(C(=O)N[C@@H](Cc2ccc3ccccc3c2)C(N)=O)NC1=O (stereo in doubt)	1690 nM	204 nM	233 nM	108 nM	
C[C@@H](O)[C@@H]1NC(=O)[C@H](CCCCN)NC(=O)[C@@H](Cc2c[nH]c3ccccc23)NC(=O)[C@H](Cc2ccccc2)NC(=O)[C@H](NC(=O)[C@@H](N)Cc2ccc(Cl)cc2)CSSC[C@@H](C(=O)N[C@@H](Cc2ccc3ccccc3c2)C(N)=O)NC1=O	443 nM		51 nM	290 nM	> 1000 nM
CC(C)[C@@H]1NC(=O)[C@H](CCCCN)NC(=O)[C@@H](Cc2c[nH]c3ccccc23)NC(=O)[C@@H](Cc2ccccn2)NC(=O)[C@H](NC(=O)[C@@H](N)Cc2c(F)c(F)c(F)c(F)c2F)CSSC[C@@H](C(=O)N[C@@H](Cc2c(F)c(F)c(F)c(F)c2F)C(N)=O)NC1=O	34 nM	1380 nM	692 nM	93 nM	
CC(C)(C)C[C@@H]1NC(=O)[C@H](CCCCN)NC(=O)[C@@H](Cc2c[nH]c3ccccc23)NC(=O)[C@H](Cc2cccnc2)NC(=O)C(NC(=O)[C@@H](N)Cc2ccc(Cl)cc2)CSSCC(C(=O)N[C@@H](Cc2ccc3ccccc3c2)C(N)=O)NC1=O (stereo in doubt)	238 nM	110 nM	166 nM	175 nM	
